Measurements from publication PMC9150438 (Methods in enzymology, 2022).
One block for each molecule: values may come before it.

Columns and labels:
MEK1-NL = MEK1-NL (Homo sapiens, UniProt Q02750); experiment: NanoBRET tracer build-up; assay type: binding
Procedure, shortened: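 HEK293T cells at ~70% confluence were plated at 200,000 cells/mL and transfected with MEK1-NL alone, MEK1-NL plus mKSR1, or mKSR1-NL, then incubated at least 20 h at 37 °C. The Tram-bo tracer was titrated in each scenario to record BRET, giving an apparent EC50 and maximal BRET signal for each. These set the working tracer concentration above EC50.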

mKSR1:MEK1 complex = conditions: steady-state NanoBRET, 1 μM Tram-bo (Fig. 7A); ref Khan et al., 2020; cited from earlier work
BRAF = BRAF (Homo sapiens, UniProt P15056); experiment: ATP-biotin probe labeling competition assay on isolated BRAF; assay type: binding; conditions: MEK, KSR1:MEK and KSR2:MEK labeled with 2.5 μM probe (Fig. 4E)
Sequence of BRAF (P15056 457-717 limits assumed): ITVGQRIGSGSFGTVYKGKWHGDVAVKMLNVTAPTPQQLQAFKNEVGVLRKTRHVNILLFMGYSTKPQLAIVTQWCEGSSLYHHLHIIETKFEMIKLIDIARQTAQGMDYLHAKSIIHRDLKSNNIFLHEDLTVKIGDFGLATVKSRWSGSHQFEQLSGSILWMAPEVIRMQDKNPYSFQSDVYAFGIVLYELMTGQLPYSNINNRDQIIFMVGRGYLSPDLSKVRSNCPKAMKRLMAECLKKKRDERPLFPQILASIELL

KRAS mutant cell lines = conditions: ref Khan et al., 2020; cited from earlier work
mKSR1-NL W781D = conditions: mKSR1 W781D interface mutant (Fig. 6F); ref Khan et al., 2020; cited from earlier work
SEC = molecular target: the molecule itself; experiment: SEC

Sequence of MEK1-NL (Q02750 whole entry): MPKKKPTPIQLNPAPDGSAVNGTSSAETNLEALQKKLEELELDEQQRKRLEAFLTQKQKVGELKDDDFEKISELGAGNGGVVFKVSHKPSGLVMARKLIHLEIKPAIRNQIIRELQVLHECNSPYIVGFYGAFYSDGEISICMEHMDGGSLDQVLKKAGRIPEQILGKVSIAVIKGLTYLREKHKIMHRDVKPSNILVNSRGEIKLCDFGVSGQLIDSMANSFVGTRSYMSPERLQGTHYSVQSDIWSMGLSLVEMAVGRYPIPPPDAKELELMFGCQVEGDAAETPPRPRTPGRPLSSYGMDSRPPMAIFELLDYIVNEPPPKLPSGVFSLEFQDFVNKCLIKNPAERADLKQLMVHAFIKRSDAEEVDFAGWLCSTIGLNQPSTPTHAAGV

fold difference of Tram-bo EC50, MEK1-NL vs the two MEK1–mKSR1 complex scenarios (MEK1-NL; MEK1-NL vs mKSR1-NL and MEK1-NL coexpressed with mKSR1 (Fig. 6C)): ~ 20 times | apparent EC50 of Tram-bo (MEK1-NL; NanoBRET build-up curves (Fig. 6C)): in the nanomolar range
Molecule: Cc1c(=O)n(C)c(Nc2ccc(I)cc2F)c2c(=O)n(C3CC3)c(=O)n(-c3cccc(NC(=O)CCOCCOCCNC(=O)CCc4ccc5n4[B-](F)(F)[N+]4=C(c6ccc[nH]6)C=CC4=C5)c3)c12 [Tram-bo]

Molecule: O=C(c1ccc(F)c(F)c1Nc1ccc(I)cc1F)N1CC(O)([C@@H]2CCCCN2)C1 [cobimetinib]
apparent IC50 on free MEK1 compared with the mKSR1:MEK1 complex (mKSR1:MEK1 complex): more potent binding to the complex

inhibitor specificity in ATP-biotin competition assay (BRAF): BRAF-specific inhibition
Molecule: CC(C)(C)c1nc(-c2cccc(NS(=O)(=O)c3c(F)cccc3F)c2F)c(-c2ccnc(N)n2)s1 [dabrafenib]

Molecule: CNS(=O)(=O)Nc1cccc(-n2c(=O)n(C3CC3)c(=O)c3c(Nc4ccc(I)cc4F)n(C)c(=O)c(C)c32)c1 [trametiglue]
potency of growth inhibition relative to trametinib and other MEKi including CH5126766 (KRAS mutant cell lines): markedly enhanced

Molecule: CC(=O)Nc1cccc(-n2c(=O)n(C3CC3)c(=O)c3c(Nc4ccc(I)cc4F)n(C)c(=O)c(C)c32)c1 [trametinib]
dose-response in KSR-NL assay with W781D mutant (mKSR1-NL W781D): loss of a Trametinib dose-response

B1: KSR1 pseudokinase domain [residues 591–899] (domain or fragment, human, UniProt Q8IVT5 591-899, looked up)
chain: PISRKASQTSVYLQEWDIPFEQVELGEPIGQGRWGRVHRGRWHGEVAIRLLEMDGHNQDHLKLFKKEVMNYRQTRHENVVLFMGACMNPPHLAIITSFCKGRTLHSFVRDPKTSLDINKTRQIAQEIIKGMGYLHAKGIVHKDLKSKNVFYDNGKVVITDFGLFGISGVVREGRRENQLKLSHDWLCYLAPEIVREMTPGKDEDQLPFSKAADVYAFGTVWYELQARDWPLKNQAAEASIWQIGSGEGMKRVLTSVSLGKEVSEILSACWAFDLQERPSFSLLMDMLEKLPKLNRRLSHPGHFWKSADI
binding result (SEC): binds
